Calls of active or inactive are those of the source. The rule behind the calls is not given here.
What was measured:
[1] = target: T1, Peroxisome proliferator-activated receptor delta (Homo sapiens) (UniProt Q03181); experiment: Stabilization of human PPARdelta LBD assessed as change in melting temperature at 50 uM by thermal shift assay
T1 sequence (whole entry): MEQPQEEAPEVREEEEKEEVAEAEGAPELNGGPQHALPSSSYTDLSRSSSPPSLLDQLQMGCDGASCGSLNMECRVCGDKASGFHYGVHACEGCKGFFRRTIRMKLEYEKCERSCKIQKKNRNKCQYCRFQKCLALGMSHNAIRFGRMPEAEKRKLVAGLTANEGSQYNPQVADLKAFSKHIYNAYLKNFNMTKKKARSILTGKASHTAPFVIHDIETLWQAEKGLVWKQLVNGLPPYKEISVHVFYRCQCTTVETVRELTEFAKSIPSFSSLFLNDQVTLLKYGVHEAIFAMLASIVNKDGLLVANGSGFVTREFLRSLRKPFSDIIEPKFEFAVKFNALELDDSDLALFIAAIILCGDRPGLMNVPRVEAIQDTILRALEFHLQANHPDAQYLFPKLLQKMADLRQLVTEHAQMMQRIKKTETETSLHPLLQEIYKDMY
Method in brief: (§1)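 Purified hPPAR LBD at 1 mg/mL (∼25 μM) with ligand (α-LBD at 25 μM; γ- and δ-LBD at 50 μM). Static light scattering at 473 nm from 25 to 70 °C in 0.5 °C steps, 1 °C/min. Tm from four-parameter fit; ΔTm relative to DMSO; mean ± SEM, N = 3.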

[2] = target: T2, Peroxisome proliferator-activated receptor gamma (Homo sapiens) (UniProt P37231); settings: dose 50.0 µM
T2 sequence (whole entry): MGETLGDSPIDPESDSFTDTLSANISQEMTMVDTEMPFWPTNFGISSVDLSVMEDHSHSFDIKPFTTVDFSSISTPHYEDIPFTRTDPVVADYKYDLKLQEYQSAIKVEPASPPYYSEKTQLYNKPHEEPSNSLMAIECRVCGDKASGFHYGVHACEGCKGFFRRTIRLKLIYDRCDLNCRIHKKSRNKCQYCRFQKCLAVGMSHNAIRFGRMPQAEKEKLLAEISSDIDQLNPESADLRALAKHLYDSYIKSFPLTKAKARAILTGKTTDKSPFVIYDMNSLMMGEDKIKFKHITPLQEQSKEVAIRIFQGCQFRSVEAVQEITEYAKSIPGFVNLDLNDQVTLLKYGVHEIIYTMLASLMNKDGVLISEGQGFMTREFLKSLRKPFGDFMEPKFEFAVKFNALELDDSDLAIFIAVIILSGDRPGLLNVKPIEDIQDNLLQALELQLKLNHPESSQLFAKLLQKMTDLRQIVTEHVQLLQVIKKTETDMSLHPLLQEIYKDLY

[3] = system: Danio rerio; experiment: In vivo agonist activity at human GFP-tagged PPARgamma in transgenic zebrafish assessed as increase in GFP expression in tail bud at 0.1 uM measured after 14 hrs by microscopy
[4] = target: T2, Peroxisome proliferator-activated receptor gamma (Homo sapiens); experiment: Stabilization of human PPARgamma LBD assessed as change in melting temperature at 50 uM by thermal shift assay
[5] = target: T3, Peroxisome proliferator-activated receptor alpha (Mus musculus) (UniProt P23204); experiment: Agonist activity at human PPARalpha in mouse hepatocytes assessed as induction of cd36 mRNA expression at 50 uM incubated for 16 hrs by quantitative real-time PCR analysis; assay type: cell-based; settings: Hepatocyte, filed as agonist
T3 sequence (whole entry): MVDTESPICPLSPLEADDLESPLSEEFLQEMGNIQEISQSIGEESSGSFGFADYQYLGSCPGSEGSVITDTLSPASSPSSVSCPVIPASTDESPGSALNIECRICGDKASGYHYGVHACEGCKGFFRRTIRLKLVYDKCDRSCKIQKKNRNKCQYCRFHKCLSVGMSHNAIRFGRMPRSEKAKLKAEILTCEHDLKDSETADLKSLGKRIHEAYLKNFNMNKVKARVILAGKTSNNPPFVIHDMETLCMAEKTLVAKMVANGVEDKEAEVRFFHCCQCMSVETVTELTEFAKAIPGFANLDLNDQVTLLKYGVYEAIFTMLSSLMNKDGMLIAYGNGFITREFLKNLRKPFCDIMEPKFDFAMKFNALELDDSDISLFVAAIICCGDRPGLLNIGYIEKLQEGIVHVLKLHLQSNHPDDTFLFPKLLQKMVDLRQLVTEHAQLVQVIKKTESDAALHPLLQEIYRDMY
Method in brief: (§2)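 Collagenase-perfused mouse primary hepatocytes from WT mice, plated 2 h in attachment medium, overnight in M199 with 5% charcoal-stripped FBS and 1 nM insulin. Treated next day in serum-free M199 with 50 μM compound for 16 h. RNA qPCR (SYBR Green), comparative Ct method.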

[6] = system: Danio rerio; experiment: In vivo agonist activity at human GFP-tagged PPARalpha in transgenic zebrafish assessed as increase in GFP expression in epidermis at 5 uM measured after 14 hrs by microscopy
[7] = system: Danio rerio; experiment: In vivo agonist activity at human GFP-tagged PPARalpha in transgenic zebrafish assessed as increase in GFP expression in CNS at 5 uM measured after 14 hrs by microscopy
[8] = system: Danio rerio; experiment: In vivo agonist activity at human GFP-tagged PPARalpha in transgenic zebrafish assessed as increase in GFP expression in heart at 5 uM measured after 14 hrs by microscopy
[9] = target: T3, Peroxisome proliferator-activated receptor alpha (Mus musculus); experiment: Agonist activity at human PPARalpha in mouse hepatocytes assessed as induction of Pdk4 mRNA expression at 50 uM incubated for 16 hrs by quantitative real-time PCR analysis; assay type: cell-based; settings: Hepatocyte, filed as agonist; method in brief: as §2
[10] = system: Danio rerio; experiment: In vivo agonist activity at human GFP-tagged PPARalpha in transgenic zebrafish assessed as increase in GFP expression in retina at 5 uM measured after 14 hrs by microscopy
[11] = system: Danio rerio; experiment: In vivo agonist activity at human GFP-tagged PPARalpha in transgenic zebrafish assessed as increase in GFP expression in muscle at 5 uM measured after 14 hrs by microscopy
[12] = target: T3, Peroxisome proliferator-activated receptor alpha (Mus musculus); experiment: Agonist activity at human PPARalpha in mouse hepatocytes assessed as induction of fabp1 mRNA expression at 50 uM incubated for 16 hrs by quantitative real-time PCR analysis; assay type: cell-based; settings: Hepatocyte, filed as agonist; method in brief: as §2
[13] = target: T3, Peroxisome proliferator-activated receptor alpha (Mus musculus); experiment: Agonist activity at human PPARalpha in mouse hepatocytes assessed as induction of Fgf21 mRNA expression at 50 uM incubated for 16 hrs by quantitative real-time PCR analysis; assay type: cell-based; settings: Hepatocyte, filed as agonist; method in brief: as §2
[14] = target: T4, Peroxisome proliferator-activated receptor gamma (Homo sapiens, UniProt P37231); experiment: Agonist activity at human PPARgamma expressed in HEK293 cells by luciferase/beta-galactosidase reporter gene assay; assay type: cell-based
T4 sequence (P37231 whole entry): T2 sequence (whole entry)
Method in brief: (§3)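 HEK293 cells in charcoal-stripped FBS, calcium phosphate co-transfected with GAL4-hPPAR LBD fusion, UAS-luciferase and β-galactosidase. Ligand added 6–8 h post transfection, full dose–response, harvested 14–16 h later. Luciferase normalized to β-galactosidase.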

[15] = target: T5, Peroxisome proliferator-activated receptor alpha (Homo sapiens) (UniProt Q07869); experiment: Agonist activity at human PPARalpha expressed in HEK293 cells assessed as maximal activity by luciferase/beta-galactosidase reporter gene assay relative to GW7647; assay type: cell-based; method in brief: as §3
T5 sequence (whole entry): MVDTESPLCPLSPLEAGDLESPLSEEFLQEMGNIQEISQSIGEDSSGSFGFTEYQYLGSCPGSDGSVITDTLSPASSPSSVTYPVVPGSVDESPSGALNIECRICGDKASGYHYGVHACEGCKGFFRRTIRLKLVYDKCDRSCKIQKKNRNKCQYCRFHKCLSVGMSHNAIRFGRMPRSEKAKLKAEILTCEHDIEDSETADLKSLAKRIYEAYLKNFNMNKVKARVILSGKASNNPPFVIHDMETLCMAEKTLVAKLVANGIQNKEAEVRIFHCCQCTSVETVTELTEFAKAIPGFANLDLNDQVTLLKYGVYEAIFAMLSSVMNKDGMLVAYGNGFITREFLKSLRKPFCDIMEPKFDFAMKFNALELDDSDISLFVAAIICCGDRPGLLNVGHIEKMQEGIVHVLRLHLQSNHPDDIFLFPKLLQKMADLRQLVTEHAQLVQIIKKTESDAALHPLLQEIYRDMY

[16] = target: T6, Peroxisome proliferator-activated receptor alpha (Homo sapiens, UniProt Q07869); experiment: Agonist activity at human PPARalpha expressed in HEK293 cells by luciferase/beta-galactosidase reporter gene assay; assay type: cell-based; method in brief: as §3
T6 sequence (Q07869 whole entry): T5 sequence (whole entry)

[17] = target: T1, Peroxisome proliferator-activated receptor delta (Homo sapiens); experiment: Stabilization of human PPARdelta LBD assessed as change in melting temperature at 50 uM by thermal shift assay
[18] = target: T7, Peroxisome proliferator-activated receptor gamma (Mus musculus) (UniProt P37238); experiment: Agonist activity at human PPARgamma in mouse 3T3-L1 cells assessed as induction of adipogenic differentiation at 25 uM measured after 11 days by Oil Red O staining analysis; assay type: cell-based; settings: filed as agonist, time 11.0 day
T7 sequence (whole entry): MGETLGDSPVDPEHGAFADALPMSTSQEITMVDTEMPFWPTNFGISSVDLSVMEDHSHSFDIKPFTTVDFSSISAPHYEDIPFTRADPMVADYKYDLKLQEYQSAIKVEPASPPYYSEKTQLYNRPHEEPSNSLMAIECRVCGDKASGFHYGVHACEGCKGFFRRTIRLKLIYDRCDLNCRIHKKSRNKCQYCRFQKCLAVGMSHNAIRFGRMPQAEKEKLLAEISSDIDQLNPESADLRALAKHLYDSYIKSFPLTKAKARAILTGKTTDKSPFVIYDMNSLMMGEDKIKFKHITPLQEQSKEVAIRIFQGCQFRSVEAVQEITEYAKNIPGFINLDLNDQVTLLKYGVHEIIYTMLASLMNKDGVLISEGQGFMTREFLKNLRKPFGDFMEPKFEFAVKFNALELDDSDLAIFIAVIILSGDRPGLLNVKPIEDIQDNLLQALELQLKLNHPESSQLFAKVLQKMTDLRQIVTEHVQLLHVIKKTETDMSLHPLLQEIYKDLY
Method in brief: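 3T3-L1 cells differentiated for 11 days (IBMX/dexamethasone/insulin induction, then insulin, then maintenance medium) with 25 μM compound or 10 μM rosiglitazone from day 0. Cells formalin-fixed and stained with 0.6% Oil Red O. Lipid quantified spectrophotometrically after dye extraction.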

[19] = target: T2, Peroxisome proliferator-activated receptor gamma (Homo sapiens); experiment: Agonist activity at human PPARgamma transfected in HEK293 cells assessed as relative luciferase unit at 50 uM measured after 16 hrs by luciferase reporter gene assay; assay type: cell-based; settings: filed as agonist
Method in brief: (§4)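 GAL4-hPPAR (α or γ) plus UAS-luciferase and β-galactosidase transiently co-transfected into HEK293 cells, then treated with 50 μM compound for 16 h. RLU = luciferase/β-galactosidase × time, vehicle (DMSO) set to 1. Mean ± SD, N = 3; one-way ANOVA with Holm–Šidák vs vehicle.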

[20] = Metabolic stability in C57BL/6 mouse liver microsomes assessed as half life; assay type: ADME, Microsome; settings: time 2 min
[21] = target: T2, Peroxisome proliferator-activated receptor gamma (Homo sapiens); experiment: Agonist activity at human PPARgamma expressed in HEK293 cells assessed as maximal activity by luciferase/beta-galactosidase reporter gene assay relative to rosiglitazone; assay type: cell-based; method in brief: as §3
[22] = Metabolic stability in C57BL/6 mouse liver microsomes assessed as parent compound remaining incubated for 120 mins; assay type: ADME, Microsome; settings: read-out: Stability
[23] = target: T5, Peroxisome proliferator-activated receptor alpha (Homo sapiens); experiment: Agonist activity at human PPARalpha transfected in HEK293 cells assessed as relative luciferase unit at 50 uM measured after 16 hrs by luciferase reporter gene assay; assay type: cell-based; settings: filed as agonist; method in brief: as §4
[24] = target: T5, Peroxisome proliferator-activated receptor alpha (Homo sapiens); experiment: Stabilization of human PPARalpha LBD assessed as change in melting temperature at 25 uM by thermal shift assay; method in brief: as §1
[25] = system: Danio rerio; experiment: In vivo agonist activity at human GFP-tagged PPARalpha in transgenic zebrafish assessed as increase in GFP expression in brain at 8.9 uM measured after 14 hrs by microscopy
[26] = system: Danio rerio; experiment: In vivo agonist activity at human GFP-tagged PPARalpha in transgenic zebrafish assessed as increase in GFP expression in muscle at 1.5 uM measured after 14 hrs by microscopy
[27] = system: Danio rerio; experiment: In vivo agonist activity at human GFP-tagged PPARgamma in transgenic zebrafish assessed as increase in GFP expression in CNS at 1 uM measured after 14 days by microscopy; assay type: functional, organism-based; settings: time 14.0 day
[28] = system: Danio rerio; experiment: In vivo agonist activity at human GFP-tagged PPARalpha in transgenic zebrafish assessed as increase in GFP expression in yolk sac at 1.5 uM measured after 14 hrs by microscopy
[29] = system: Danio rerio; experiment: In vivo agonist activity at human GFP-tagged PPARalpha in transgenic zebrafish assessed as increase in GFP expression in heart at 1.5 uM measured after 14 hrs by microscopy
[30] = system: Danio rerio; experiment: In vivo agonist activity at human GFP-tagged PPARalpha in transgenic zebrafish assessed as increase in GFP expression in brain at 1.5 uM measured after 14 hrs by microscopy
[31] = system: Danio rerio; experiment: In vivo agonist activity at human GFP-tagged PPARgamma in transgenic zebrafish assessed as increase in GFP expression in muscle at 1 uM measured after 14 days by microscopy; assay type: functional, organism-based; settings: time 14.0 day

SMILES: O=C(O)COc1ccc(SCC=C(c2ccc(Br)cc2)c2ccc(Br)cc2)cc1Cl
- ΔTm [1]: 7.7 °C

SMILES: CN(CCOc1ccc(CC2SC(=O)NC2=O)cc1)c1ccccn1 (configuration not stated)
- ΔTm [2]: 5 °C
- Activity [3]: Active
- ΔTm [4]: 5 °C

SMILES: Cc1cccc(Nc2cc(Cl)nc(SCC(=O)O)n2)c1C
- Activity [5]: Active
- Activity [6]: Active
- Activity [7]: Active
- Activity [8]: Active
- Activity [9]: Active
- Activity [10]: Active
- Activity [11]: Active
- Activity [12]: Active
- Activity [13]: Active

SMILES: CCCCCCCCCCCCCCCc1cccc(OC(C)(C)C(=O)OCC)c1
- EC50 [14]: 3.9 µM
- Emax [15]: 5%
- EC50 [16]: 8.9 µM
- ΔTm [17]: 0.5 °C
- Activity [18]: Active
- Activity [19]: Active
- half-life [20]: 5.58 h
- Emax [21]: 30%
- remaining at 2 h [22]: 78%
- Activity [23]: Active
- ΔTm [24]: 0.6 °C
- Activity [25]: Active
- ΔTm [4]: 0.2 °C

SMILES: Cc1cc(SCc2sc(-c3ccc(C(F)(F)F)c(F)c3)nc2C)ccc1OCC(=O)O
- Activity [26]: Active
- Activity [27]: Active
- Activity [28]: Active
- Activity [29]: Active
- Activity [30]: Active
- Activity [31]: Active
